Bioassay records (PubChem)
XiGFP reactiv: X-chromosome reactivation activator. XiGFP mouse fibroblasts, % GFP-positive cells imaging, 3 d; cells co-treated with 5-aza-dC sensitizer; scaled so ellipticine positive control = 100%. activation, % at 7.58 µM. hit rate 0.055% among 360,000;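 active means mean normalized replicate activation at least 10% and every replicate at or above 10%; inconclusive means only one of the two criteria met; inactive means mean below 10% and not all replicates reach 10%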;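 further: 0% = median of on-plate neutral control wells and 100% = ellipticine 6 µM median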
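Material: XiGFP fibroblasts, SV40-immortalized. Buffer or medium: DMEM plus 5-aza-dC sensitizer. Compound: single concentration per compound, delivered by pin transfer. Times: 3 days compound exposure. Controls: ellipticine 6 µM.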
PglD DTNB: blocks C. jejuni PglD acetyltransferase activity; purified PglD enzyme, DTNB colorimetric CoA detection; inhibition, % at 12.5 µM; hit rate 0.098% among 360,000; AID 602405; in the data active means inhibition above about 16%, passing the limit was not always enough; inconclusive means no clear call, values can overlap the other calls
E-sel inducer: E-selectin induction on HUVECs; P16581; HUVEC E-selectin immunofluorescence imaging; normalized: neutral wells 0, TNF-alpha wells 100; activation, % at 7.58 µM; hit rate 0.37% among 260,000;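 active means mean E-selectin-positive cell signal at least 10% of the positive control, reached in at least 60% of replicates, without over 20% cell loss; inconclusive means no rule given, readout overlaps actives, possibly toxicity-flagged; inactive means the rest, including those meeting only one limit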
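System: HUVEC, human umbilical vein endothelial cells; quantity: 3,000 cells/well; buffer or medium: EGM-2 medium, gelatin-coated wells; dosing: single-point compound dose; detection: immunofluorescence imaging; evaluation: % PE-positive cells; benchmarks: TNF-alpha, DMSO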
DENV2 CPE: inhibitors of DENV2 cytopathic effect; AID 651640; DENV2-infected cells, cytopathic effect rescue, plate reader; CPE inhibition, % at 9.99 µM; hit rate 1.7% among 350,000; in the data active means CPE inhibition above about 20%, passing the limit was not always enough; inconclusive means no clear call, values can overlap the other calls; tested in BHK-21 cells;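 further: 0% = median of neutral control wells and 100% = median of positive control wells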
Statin myotox sup: suppression of simvastatin myotoxicity; C2C12 myotubes + simvastatin, ATP luminescence, 48 h; scaled: DMSO 0, geranylgeraniol control 100; hit rate 0.78% among 330,000; rescue of ATP level, % at 7.49 µM;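 active means mean ATP rescue above about 67%, or every replicate alone reaching that limit, limit read from the data, passing the limit was not always enough; inconclusive means no clear call, values can overlap the other calls; inactive means mean under the limit and some replicate under it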;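 further: myotubes were challenged with 10 µM simvastatin during compound exposure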
FGF22 binding: FGF22 (human) thermal shift binding. recombinant FGF22 thermal shift, SYPRO orange fluorescence; percent of sucrose octasulfate shift, DMSO zero. activity (Tm shift, normalised), % at 9.99 µM. hit rate 1.5% among 340,000;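 active means mean Tm shift, scaled 0 neutral to 100 positive control, at about 1.3% or above, every replicate too, limit read from the data; inconclusive means no clear call, values can overlap the other calls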
Target sequence (Q9HCT0 whole entry, looked up): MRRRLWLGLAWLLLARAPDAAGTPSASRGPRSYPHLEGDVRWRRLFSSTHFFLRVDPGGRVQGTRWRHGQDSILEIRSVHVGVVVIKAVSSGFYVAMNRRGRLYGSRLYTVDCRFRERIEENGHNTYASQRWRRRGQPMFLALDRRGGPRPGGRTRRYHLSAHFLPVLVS
Numbers without * were called inactive; ? = inconclusive; / = no result shown; ! = not active in a repeat. This is a sample that favours compounds with a hit; in the whole collection about 3.3% have one here.

SMILES	XiGFP reactiv	PglD DTNB	E-sel inducer	DENV2 CPE	Statin myotox sup	FGF22 binding
O=C(O)c1c2c(nc3ccc(S(=O)(=O)N4CCC(C(=O)NCc5ccccc5Cl)CC4)cc13)CCCC2	0.0	-85.3	/	-4.0	76.9*	-0.2
COc1ccc(NC(=O)Nc2ccc3c(c2)C(=O)N([C@@H](C)CO)C[C@H](C)[C@H](CN(C)C(=O)Cc2ccccc2)OCCCC[C@H](C)O3)cc1	0.4	3.7	0.2	21.2*	/	-0.3
C[C@@H]1CN([C@@H](C)CO)C(=O)Cc2cc(NC(=O)CCC(F)(F)F)ccc2O[C@H]1CN(C)Cc1ccc(Oc2ccccc2)cc1	-0.7	-1.3	16.9	0.8	86.9*	-0.3
CC1CCCC(NC(=O)COC(=O)CCC(=O)c2ccc(F)cc2)C1C (stereo not given)	0.2	-2.7	-0.1	8.4	-2.2	44.3*
COc1ccccc1C(O)(C(=O)NNc1ccccc1C)c1ccccc1OC	0.0	/	/	1.6	2.5	43.1*
C[C@H](CO)N1C[C@H](C)[C@H](CN(C)S(=O)(=O)c2ccccc2)Oc2c(NC(=O)C3CCOCC3)cccc2C1=O	-0.1	5.8	31.3*	-16.3	0.4	-0.3
COC(=O)c1ccc(NC(=O)C2CC3CCC2C3)cc1 (stereo not given)	0.4	-2.6	0.0	47.5*	-17.0	-0.1
COc1ccc2c3c([nH]c2c1)[C@H](CO)N(Cc1ccccc1F)CC31CN(C(=O)C2CCCC2)C1	-0.1	/	-0.1	23.9*	/	-0.2
Cc1noc(C)c1S(=O)(=O)Nc1ccc2c(c1)C(=O)N([C@@H](C)CO)C[C@@H](C)[C@H](CN(C)S(=O)(=O)c1ccccc1)OCCCC[C@@H](C)O2	0.0	0.3	-0.1	93.8*	/	-0.6
C[C@@H]1CN([C@H](C)CO)C(=O)c2cccc(NC(=O)c3ccc(-c4nccs4)cc3)c2O[C@@H]1CN(C)C	-1.3	1.6	-3.2	12.8	-3.7	-0.4
CCC(=O)N1C[C@@H](C)[C@@H](OC)CN(C)C(=O)c2ccc(NC(=O)C3CCOCC3)cc2OC[C@H]1C	0.1	-1.0	-0.2	/	4.1	/
CC1(C(=O)NCc2ccccc2)Cc2c(-c3ccc(C(N)=O)cc3)ccnc2O1 (stereo not given)	1.3	-4.1	2.4	6.0	-90.7	-0.3
CCNC(=O)Cc1ccc(S(=O)(=O)N2CCOCC2)s1	0.0	3.1	/	?	-1.4	0.0
COc1ccccc1C(O)(C(=O)NNc1cccc(C)c1)c1ccccc1OC	0.0	/	/	1.2	/	-0.6
C[C@H]1CN([C@@H](C)CO)C(=O)Cc2cc(NC(=O)Nc3cccc4ccccc34)ccc2O[C@@H]1CN(C)Cc1ccc(C(=O)Nc2ccccc2N)cc1	-0.2	/	13.4	38.2*	/	0.0
Cc1ccc(-c2ccc([C@H]3[C@H](CO)N4C(=O)CN(C(=O)c5ccc(F)cc5)C[C@@H]34)cc2)cc1	0.0	/	-0.5	-5.5	/	1.0
CC1CCCC(NC(=O)COC(=O)c2ccccc2[N+](=O)[O-])C1C (stereo not given)	0.0	/	0.0	12.5	/	43.7*
CCOC(=O)N/N=C(\CCC(=O)O)c1cccs1	-0.1	7.0	/	15.2	/	0.1
CCCNC(=O)[C@H]1[C@H](CO)[C@H]2Cn3c(ccc(-c4cccc(OC)c4)c3=O)[C@@H]1N2CC	0.3	/	-0.4	-5.9	/	/
C[C@H]1CN([C@@H](C)CO)C(=O)c2cccc(NC(=O)C3CC3)c2O[C@@H]1CN(C)C	0.0	-2.4	-4.7	23.3*	-26.2	-0.1
CCc1ccc(-c2cn3c(n2)SCC3)cc1	0.0	-2.4	/	12.4	2.6	43.0*
Clc1cc(Br)ccc1OCCOCCN1CCCC1	0.1	-24.8	/	24.8*	-0.8	-0.1
O=C(Nc1nc(-c2ccc(-c3ccccc3)cc2)cs1)c1cc([N+](=O)[O-])ccc1N1CCOCC1	-0.1	/	/	7.4	/	43.4*
CN(C)c1cccc(C(=O)NCc2ccc3c(c2)OCO3)c1	0.4	-4.1	29.1*	?	11.0	-0.2
C[C@@H]1CN([C@@H](C)CO)C(=O)c2cc(Br)cnc2O[C@@H]1CN(C)S(C)(=O)=O	0.1	-4.1	1.5	32.3*!	6.7	0.1
SMILES	XiGFP reactiv	PglD DTNB	E-sel inducer	DENV2 CPE	Statin myotox sup	FGF22 binding
O=C1CN(S(=O)(=O)Cc2ccccc2)C[C@H]2[C@H](c3ccc(C#Cc4cccc(F)c4)cc3)[C@H](CO)N12	0.1	/	-0.6	5.3	/	/
C[C@@H]1CN([C@H](C)CO)S(=O)(=O)c2ccc(C#CC3CCCC3)cc2O[C@H]1CN(C)C	0.3	4.6	/	61.2*	-103.7	-0.4
CCC(=O)N1[C@@H]2c3ccc(-c4cccnc4)c(=O)n3C[C@H]1[C@H](CO)[C@H]2C(=O)NC1CCC1	0.3	0.8	-0.5	-7.9	-5.5	0.0
C[C@@H]1CN([C@H](C)CO)C(=O)Cc2cc(NC(=O)Cn3cnnn3)ccc2O[C@@H]1CN(C)C(=O)NC1CCCCC1	0.0	4.8	0.0	-8.4	3.7	0.0
O=C(Nc1ccc(Cl)cc1)N[C@H]1CC[C@@H](CCNC(=O)c2ccccc2F)O[C@@H]1CO	-0.1	1.8	-0.2	-4.3	0.7	0.0
C[C@@H]1CN([C@H](C)CO)C(=O)c2cccc(NS(=O)(=O)c3ccccc3)c2O[C@@H]1CN(C)CC1CCCCC1	0.0	2.0	-0.1	0.3	0.4	0.7
COC(=O)c1c(C)[nH]c(O)c1C=Nc1ccc(Oc2ccccc2)cc1	0.2	/	/	-1.4	/	43.6*
CC(C)N1CCN(Cc2ccc3c(c2)Cc2ccccc2-3)CC1CCO (stereo not given)	0.0	0.7	/	1.4	-8.8	42.9*
Cc1nc([N+](=O)[O-])c(SCC(O)CCl)n1Cc1ccc(Cl)cc1 (stereo not given)	0.0	/	/	-9.7	/	43.2*
O=C(Nc1ccccc1F)N1CC(=O)N2[C@H](C1)[C@@H](c1ccc(-c3ccc(F)cc3)cc1)[C@@H]2CO	0.2	/	/	/	/	/
N#C[C@@H]1[C@@H](c2ccccc2C2=CCCC2)[C@H](CO)N1C(=O)NC1CCCCC1	0.0	/	-0.1	-8.7	/	/
COc1ccc(S(=O)(=O)N2CCCCN3[C@H](CO)[C@@H](c4ccc(C5=CCCC5)cc4)[C@@H]3C2)cc1	-0.1	1.3	0.1	-10.8	6.7	0.0
O=C(C[C@H]1CC[C@H]2[C@@H](COC[C@H](O)CN2C(=O)Nc2ccccc2)O1)NCc1ccncn1	-0.1	-1.7	0.1	-1.2	8.7	-0.2
CCCCN1CC(COc2ccccc2)OC1=O (stereo not given)	/	-6.4	/	/	-21.9	/
S=c1nn[nH]c2ccccc12	0.0	/	0.2	0.9	-6.2	43.0*
O=C(CN1CCOCC1)N1CCCCN2[C@H](CO)[C@@H](c3ccc(-c4ccccc4)cc3)[C@@H]2C1	0.3	6.3	0.5	12.7	1.5	-0.1
CCN(C[C@H]1N[C@@](C)(C(=O)OC)[C@H]2C(=O)N(C)C(=O)[C@@H]12)C(=O)Nc1ccc(F)cc1	0.2	-4.5	/	-10.5	-11.4	-0.3
CCC(=O)N1CC(=O)N2[C@H](C1)[C@H](c1ccc(C#CC(C)C)cc1)[C@@H]2CO	0.4	/	/	/	/	/
Cc1cc(Cl)c2oc(C(=O)N(C)CCCN3CCOCC3)c(C)c2c1	1.0	5.5	0.0	8.2	/	0.7
